Numbering of substitutions follows the chain as printed. In names and notes the source's numbering stands.
Assays:
Ubr1 [1] = target: T1, Ubr1 (Saccharomyces cerevisiae, UniProt P19812); assay: In vitro Ubr1-dependent ubiquitination assay; type: biochemical; conditions: n = 2
In short: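 Multi-turnover reaction at 30 °C in 50 mM HEPES pH 7.5, 0.15 M NaCl, 10 mM MgCl2, 5 mM ATP. It contained 0.1 µM Uba1, 4 µM Ubc2, 0.25 µM Ubr1 (wild-type or mutant at the same level), 80 µM Ub and 5 µM substrate. Substrate was Degron or Ub-Degron labelled at an added C-terminal Cys with fluorescein-5-maleimide. Reactions were stopped in SDS sample buffer and resolved by SDS-PAGE with fluorescence imaging.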

Ubc2 = target: T2, Ubc2 (Saccharomyces cerevisiae, UniProt P06104); assay: Accessibility of the catalytic cysteine; type: biochemical; conditions: fluorescein-5-maleimide, presence or absence of synthetic U2BR peptide; average fluorescence, n = 2
T2 sequence (P06104 1-172): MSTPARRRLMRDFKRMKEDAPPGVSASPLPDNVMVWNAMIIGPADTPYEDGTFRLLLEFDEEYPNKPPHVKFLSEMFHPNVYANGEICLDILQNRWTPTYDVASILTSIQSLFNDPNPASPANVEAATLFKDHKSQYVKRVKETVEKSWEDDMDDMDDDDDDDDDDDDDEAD

Ubr1 [2] = target: T1, Ubr1; assay: Single-turnover pulse-chase Ub transfer, elongation step; type: biochemical; conditions: 0.5 μM Ubr1, 30 °C, 5 min, n = 2
[3] = target: T3, Ubc2 (Saccharomyces cerevisiae), wild type (Saccharomyces cerevisiae, UniProt P06104 3-152); assay: ITC
T3 sequence: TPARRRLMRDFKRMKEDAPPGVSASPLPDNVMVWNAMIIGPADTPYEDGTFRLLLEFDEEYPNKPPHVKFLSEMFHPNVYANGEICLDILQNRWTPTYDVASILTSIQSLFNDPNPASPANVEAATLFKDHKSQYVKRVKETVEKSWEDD

T1 sequence (P19812 whole entry, one chain of several): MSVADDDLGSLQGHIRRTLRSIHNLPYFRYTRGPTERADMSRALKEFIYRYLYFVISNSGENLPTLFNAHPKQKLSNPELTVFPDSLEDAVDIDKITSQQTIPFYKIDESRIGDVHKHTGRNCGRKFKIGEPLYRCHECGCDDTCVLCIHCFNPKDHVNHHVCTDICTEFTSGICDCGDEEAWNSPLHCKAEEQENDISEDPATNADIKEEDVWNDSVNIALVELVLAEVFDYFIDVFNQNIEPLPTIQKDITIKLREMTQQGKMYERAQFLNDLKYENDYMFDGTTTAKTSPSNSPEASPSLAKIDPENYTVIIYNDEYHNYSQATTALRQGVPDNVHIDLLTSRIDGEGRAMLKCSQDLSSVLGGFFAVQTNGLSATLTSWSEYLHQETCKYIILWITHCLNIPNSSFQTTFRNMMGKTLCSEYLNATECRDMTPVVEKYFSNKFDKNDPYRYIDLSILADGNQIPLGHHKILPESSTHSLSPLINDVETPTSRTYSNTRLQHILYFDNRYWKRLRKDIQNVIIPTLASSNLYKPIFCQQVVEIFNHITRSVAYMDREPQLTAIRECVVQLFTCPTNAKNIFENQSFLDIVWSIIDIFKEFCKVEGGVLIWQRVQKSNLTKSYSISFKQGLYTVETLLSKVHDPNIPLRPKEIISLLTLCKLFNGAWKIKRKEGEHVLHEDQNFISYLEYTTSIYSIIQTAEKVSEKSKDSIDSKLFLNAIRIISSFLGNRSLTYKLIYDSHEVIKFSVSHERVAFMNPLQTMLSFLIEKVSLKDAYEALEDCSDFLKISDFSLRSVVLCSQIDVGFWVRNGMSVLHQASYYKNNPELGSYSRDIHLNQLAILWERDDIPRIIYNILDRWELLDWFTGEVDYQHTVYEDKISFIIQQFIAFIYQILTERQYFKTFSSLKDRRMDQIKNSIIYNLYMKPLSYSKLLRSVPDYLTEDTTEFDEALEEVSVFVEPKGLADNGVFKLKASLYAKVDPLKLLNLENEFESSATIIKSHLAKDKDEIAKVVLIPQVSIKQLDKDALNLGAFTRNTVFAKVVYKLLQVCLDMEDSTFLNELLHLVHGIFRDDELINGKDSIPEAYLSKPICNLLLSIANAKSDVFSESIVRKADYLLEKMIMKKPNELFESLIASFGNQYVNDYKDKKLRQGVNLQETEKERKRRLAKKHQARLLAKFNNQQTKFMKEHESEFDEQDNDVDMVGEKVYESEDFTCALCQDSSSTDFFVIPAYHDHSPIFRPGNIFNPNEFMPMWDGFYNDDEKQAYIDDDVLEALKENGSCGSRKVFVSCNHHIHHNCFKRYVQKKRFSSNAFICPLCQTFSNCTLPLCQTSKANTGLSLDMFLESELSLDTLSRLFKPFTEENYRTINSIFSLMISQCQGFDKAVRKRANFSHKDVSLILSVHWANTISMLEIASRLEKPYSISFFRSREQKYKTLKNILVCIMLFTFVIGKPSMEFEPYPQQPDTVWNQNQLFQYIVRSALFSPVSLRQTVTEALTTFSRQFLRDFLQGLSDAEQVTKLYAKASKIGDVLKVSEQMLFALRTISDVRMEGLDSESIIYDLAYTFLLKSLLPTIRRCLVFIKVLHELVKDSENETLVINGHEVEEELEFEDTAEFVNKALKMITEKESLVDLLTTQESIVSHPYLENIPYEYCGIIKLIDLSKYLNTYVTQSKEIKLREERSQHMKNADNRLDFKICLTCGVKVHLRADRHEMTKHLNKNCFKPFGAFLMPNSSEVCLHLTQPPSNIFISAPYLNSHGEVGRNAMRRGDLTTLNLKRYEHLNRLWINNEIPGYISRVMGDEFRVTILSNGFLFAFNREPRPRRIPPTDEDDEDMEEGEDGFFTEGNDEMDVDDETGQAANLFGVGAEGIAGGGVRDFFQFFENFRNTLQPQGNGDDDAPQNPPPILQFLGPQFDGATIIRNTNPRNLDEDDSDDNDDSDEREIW

U2BR peptide: free U2BR peptide (Ubr1 1165-1200), Ubc2 binding region (KERKRRLAKKHQARLLAKFNNQQTKFMKEHESEFDE; UniProt P19812 1165-1200, looked up, fragment)
inhibition of polyubiquitination by free U2BR peptide (Ubr1 [1]; increasing concentrations of synthetic U2BR peptide): inhibited polyubiquitination in a dose-dependent manner | accessibility of the catalytic cysteine (C88) of Ubc2 (Ubc2): decreased

UBLM mutant: Ubr1 Ub binding loop mutant H678A/V679A/L680A/H681A
transfer of fluorescent Ub from Ubc2 to Ub-Degron (Ubr1 [2]): failed to transfer fluorescent Ub from Ubc2 to Ub-Degron | monoubiquitinated product (Ubr1 [1]; Hs-Type-1 Degron and Type-2 Degron as substrates): accumulation of monoubiquitinated product | Ub transfer to Degron versus Ub-Degron (Ubr1 [1]; UBLM mutant of Ubr1): transferred more Ub to Degron than to Ub-Degron | polyubiquitination of Degron and Ub-Degron (effect of mutation) (Ubr1 [1]; fluorescent Degron and Ub-Degron, 30 °C, pH 7.5): substantially reduced

B1: N65A: N65A mutation of Ubc2 (protein, UniProt P06104 1-172, looked up, variant N65A)
Ubiquitin-conjugating enzyme …: T2 sequence (P06104 1-172) with N65A
amount of polyubiquitinated Degron (Ubr1 [1]; Ubc2 N65A mutation): increased the amount of polyubiquitinated Degron

B2: U2BR peptide (Ubr1 1165-1200) (peptide, UniProt P19812 1165-1200, looked up)
peptide: KERKRRLAKKHQARLLAKFNNQQTKFMKEHESEFDE
Kd [3]: 143 ± 45 nM

B3: Ubc2 (C88S): catalytically inactive Ubc2 (protein)
chain: T3 sequence with C86S
modifications: left off: His tag, N-terminal, state not stated
inhibitory effect of pre-mixed inactive Ubc2 on ubiquitination (Ubr1 [1]; increasing doses up to 12.5 μM pre-mixed with Ubr1 and Degron, then wild-type Ubc2 at 4 μM): Minimal inhibitory effects

— PMC8798225 (Nature, 2021)
